Test results as given in PubChem BioAssay AID623915 (Johns Hopkins Ion Channel Center, 2012).
“And” between values parts separate entries of the source, which are not always exact repeats. Equal entries are not always repeated. The source made the active and inactive calls.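 Rule for the calls: active = more than 50% block of the TASK1 potassium channel current at 10 µM; inactive = the rest.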

Target: Potassium channel subfamily K member 3 (Rattus norvegicus) (UniProt O54912)
Assay: KCNK3 channel block by electrophysiology – automated electrophysiology, QPatch, CHO cells, selectivity assay for KCNK9 inhibitor project, SAR follow-up (AID 623915)
Settings: CHO-TASK1 cells, QPatch whole-cell current inhibition
Summary of the method: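 Material: CHO cells with tetracycline-inducible rat TASK1 (KCNK3) channel | Buffer or medium: 140 mM K+ external solution, pH 7.40 | Dosing: Cumulative concentration series, one cell per dose-response | Schedule: 5 min per concentration | Technique: Automated whole-cell voltage clamp, ramp protocol, current at -30 mV | Controls: Full block by 2 mM Ba2+ at pH 5.8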

Chain of Potassium channel subfamily K member 3 (Rattus norvegicus) (O54912 whole entry, looked up): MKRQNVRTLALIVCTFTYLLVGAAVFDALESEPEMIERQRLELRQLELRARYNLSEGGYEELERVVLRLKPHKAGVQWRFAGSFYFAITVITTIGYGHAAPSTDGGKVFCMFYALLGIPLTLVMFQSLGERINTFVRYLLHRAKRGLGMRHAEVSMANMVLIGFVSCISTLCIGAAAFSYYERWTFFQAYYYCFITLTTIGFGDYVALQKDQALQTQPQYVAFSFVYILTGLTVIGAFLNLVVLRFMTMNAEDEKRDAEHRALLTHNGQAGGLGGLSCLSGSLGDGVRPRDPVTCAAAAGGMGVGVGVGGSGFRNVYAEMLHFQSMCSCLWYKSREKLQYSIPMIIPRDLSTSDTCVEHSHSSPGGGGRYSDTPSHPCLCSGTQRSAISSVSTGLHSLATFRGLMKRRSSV

Row | SMILES | outcome | IC50
1 | C[C@H]([C@@H]1CC2CC[C@H]1C2)n1c(-c2ccsc2)n[nH]c1=S | inactive | –
2 | C[C@@H]([C@@H]1CC2CC[C@H]1C2)n1c(-c2ccsc2)n[nH]c1=S | – | 1960 nM and 6430 nM
3 | C[C@H](C1CCCCC1)n1c(-c2ccsc2)n[nH]c1=S | – | 6430 nM

The next lines start with the values.

Row | outcome | IC50 | SMILES
4 | – | 3200 nM | C[C@@H]([C@@H]1CC2CC[C@H]1C2)n1c(-c2ccco2)n[nH]c1=S
5 | – | 820 nM | CC(C1CC2CCC1C2)n1c(-c2ccco2)n[nH]c1=S (stereo unspecified)
6 | – | 1850 nM | CC(C1CC2CCC1C2)n1c(-c2ccco2)nn(CCc2ccncc2)c1=S (stereo unspecified)
